Experimental data taken from ChEMBL document CHEMBL1149837, “Isothiocyanate sesquiterpenes from a sponge of the genus axinyssa” (2008).
The source made the active and inactive calls. The calls are words filed in the database; no cut-off is given here.

What was measured:
[1] = system: A549; assay: Cytotoxicity against human A549 cells at 10ug/ml by SRB assay; assay type: functional, cell-based
Method in brief: (§1)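 SRB colorimetric assay of cell growth and viability, adapted from a published method, in human tumour lines MDA-MB-231 (breast adenocarcinoma), A-549 (lung adenocarcinoma) and HT-29 (colon adenocarcinoma). The highest concentration tested was 10 µg/mL. Read-outs were GI50 and TGI, both in µM.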

[2] = system: MDA-MB-231; assay: Cytotoxicity against human MDA-MB-231 cells at 10ug/ml by SRB assay; assay type: functional, cell-based; method in brief: as §1
[3] = system: HT-29; assay: Cytotoxicity against human HT29 cells at 10ug/ml by SRB assay; assay type: functional, cell-based; method in brief: as §1
[4] = system: A549; assay: Cytotoxicity against human A549 cells by SRB assay; assay type: functional; method in brief: as §1
[5] = system: HT-29; assay: Cytotoxicity against human HT29 cells by SRB assay; assay type: functional; method in brief: as §1
[6] = system: MDA-MB-231; assay: Cytotoxicity against human MDA-MB-231 cells by SRB assay; assay type: functional; method in brief: as §1

SMILES | Activity [1] | Activity [2] | Activity [3] | GI50 [4] | TGI [4] | GI50 [5] | TGI [5] | GI50 [6] | TGI [6]
CC(C)[C@@H]1CC[C@](C)(N=C=S)[C@]2(O)CC[C@@](C)(O)C=C12 | inactive | inactive | inactive | – | – | – | – | – | –
CC(C)[C@@]1(OO)CC[C@](C)(N=C=S)[C@@H]2CC[C@@](C)(O)C=C21 | inactive | inactive | inactive | – | – | – | – | – | –
CC(C)[C@@H]1CC[C@](C)(N=C=S)[C@@H]2CC[C@@](C)(O)C=C12 [AXINISOTHIOCYANATE J] | – | – | – | 11.8 µM | 19 µM | 11.8 µM | 14 µM | 10.4 µM | 14.3 µM
CC1=C[C@@H]2[C@@H](C(C)C)CC[C@@](C)(N=C=S)[C@@H]2CC1=O [AXINISOTHIOCYANATE L] | – | – | – | 31.4 µM | – | 31.4 µM | – | – | –
